Test results from ChEMBL document CHEMBL1157464, “1-[(3-Aryloxy-3-aryl)propyl]-1H-imidazoles, new imidazoles with potent activity against Candida albicans and dermatophytes. Synthesis, structure-activity relationship, and molecular modeling studies” (J Med Chem, 2008).
Values after ≈ are worked out from the molar mass of the structure shown.

Columns and labels:
Candida parapsilosis = test: Antifungal activity against Candida parapsilosis ATCC 22019 at 35 degC after 48 hrs by broth microdilution test; type: functional
How it was run: (§1)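 Broth microdilution per NCCLS M27-A2. Stocks in 100% DMSO, diluted in RPMI 1640 with 0.165 M MOPS at pH 7.0; final range 0.25–128 µg/mL. Inoculum 1000–5000 cells/mL from SDA subcultures. […] C. parapsilosis ATCC22019 served as QC strain.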

Candida albicans [1] = test: Antifungal activity against Candida albicans ATCC 10261 at 35 degC after 48 hrs by broth microdilution test; type: functional; how it was run: as §1
Candida albicans [2] = test: Antifungal activity against Candida albicans ATCC 10261 at 35 degC after 48 to 96 hrs by broth microdilution test; type: functional
How it was run: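 Minimal fungicidal concentration for Candida. […] MFC is the lowest concentration allowing fewer than two colonies (99% killing).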

Arthrodermataceae [3] = test: Antifungal activity against dermatophytes at 28 degC after 7 days by broth microdilution test; type: functional; conditions: 168 h
How it was run: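 Ten clinical isolates (two M. canis, five M. gypseum, three T. mentagrophytes) tested by NCCLS M38-A broth microdilution in MOPS-buffered RPMI 1640, pH 7.0, over 0.25–128 µg/mL. Conidial/hyphal suspension from PDA slants (28 °C, 7 days) adjusted to 65–70% transmittance at OD530, then diluted 1:50.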

Arthrodermataceae [4] = test: Antifungal activity against dermatophytes at 28 degC after 5 days by broth microdilution test; conditions: for MFC: Arthrodermataceae
Arthrodermataceae [5] = test: Antifungal activity against dermatophytes at 28 degC after 48 to 96 hrs by broth microdilution test
[6] = Lodderomyces parapsilosis, ATCC 22019, 48 h, read-out: MFC
[7] = Lodderomyces parapsilosis, ATCC 22019, 48 h, read-out: MIC
[8] = Candida albicans, ATCC 10261, 48 h, read-out: MIC
[9] = Candida albicans, ATCC 10261, 48 h, read-out: MIC50
[10] = Candida albicans, ATCC 10261, 48 h, read-out: MIC90
[11] = Candida albicans, ATCC 10261, read-out: MFC

Row | Structure (SMILES) | MFC (Candida parapsilosis; [6]) [µg/mL] | MIC (Candida parapsilosis; [7]) [µg/mL] | MIC (Candida albicans [1]; [8]) [µg/mL] | MIC50 (Candida albicans [1]; [9]) [µg/mL] | MIC90 (Candida albicans [1]; [10]) [µg/mL] | MFC50 (Candida albicans [2]) [µg/mL] | MFC90 (Candida albicans [2]) [µg/mL] | MFC (Candida albicans [2]; [11]) [µg/mL] | MIC (Arthrodermataceae [3]) [µg/mL] | MIC50 (Arthrodermataceae [3]) [µg/mL] | MIC90 (Arthrodermataceae [3]) [µg/mL] | MFC90 (Arthrodermataceae [4]) [µg/mL] | MFC (Arthrodermataceae [4]) [µg/mL] | MFC50 (Arthrodermataceae [5]) [µg/mL] | MFC (Candida parapsilosis) [µg/mL] | MIC (Candida parapsilosis) [µg/mL] | MIC (Candida albicans [1]) [µg/mL] | MIC90 (Candida albicans [1]) [µg/mL] | MFC (Candida albicans [2]) [µg/mL] | MIC50 (Candida albicans [1]) [µg/mL]
1 | Cc1ccc(OC(CCn2ccnc2)c2ccc(Cl)cc2)c(C)c1 (centres undefined) | 32 (≈ 93.9 µM) | 8 (≈ 23.5 µM) | 13.5 (≈ 39.6 µM) | 16 (≈ 46.9 µM) | 16 (≈ 46.9 µM) | 32 (≈ 93.9 µM) | 32 (≈ 93.9 µM) | 28 (≈ 82.1 µM) | 32.5 (≈ 95.3 µM) | 32 (≈ 93.9 µM) | 32 (≈ 93.9 µM) | 64 (≈ 188 µM) | 58 (≈ 170 µM) | 64 (≈ 188 µM) |  |  |  |  |  | 
2 | Clc1ccc(OC(CCn2cncn2)c2ccccc2)c(Cl)c1 (centres undefined) | 64 (≈ 184 µM) | 32 (≈ 91.9 µM) | > 128 | > 128 | > 128 | >128 | >128 | > 128 | 22.4 (≈ 64.3 µM) | 16 (≈ 45.9 µM) | 32 (≈ 91.9 µM) | 64 (≈ 184 µM) | 44.8 (≈ 129 µM) | 32 (≈ 91.9 µM) |  |  |  |  |  | 
3 | Clc1cccc(Cl)c1OC(CCn1ccnc1)c1ccccc1 (centres undefined) | 32 (≈ 92.2 µM) | 2 (≈ 5.76 µM) | 46.2 (≈ 133 µM) | 64 (≈ 184 µM) | 64 (≈ 184 µM) | 64 (≈ 184 µM) | 64 (≈ 184 µM) | 64 (≈ 184 µM) | 7.6 (≈ 21.9 µM) | 8 (≈ 23 µM) | 8 (≈ 23 µM) | 32 (≈ 92.2 µM) | 28.8 (≈ 82.9 µM) | 32 (≈ 92.2 µM) |  |  |  |  |  | 
4 | Clc1ccc(OC(CCn2ccnc2)c2ccccc2)c(Cl)c1 (single isomer, unassigned; (-)) |  |  |  |  |  | 32 (≈ 92.2 µM) | 32 (≈ 92.2 µM) |  |  |  |  |  |  |  | 8 (≈ 23 µM) | 1 (≈ 2.88 µM) | 11.8 (≈ 34 µM) | 16 (≈ 46.1 µM) | 28.6 (≈ 82.4 µM) | 
5 | Clc1ccc(C(OCCn2ccnc2)c2ccc(Cl)cc2Cl)c(Cl)c1 | 64 (≈ 154 µM) | 32 (≈ 76.9 µM) | > 128 | > 128 | > 128 | >128 | >128 | > 128 |  |  |  |  |  |  |  |  |  |  |  | 
6 | Fc1ccc(C(CCn2ccnc2)Oc2ccccc2)cc1 (centres undefined) | 32 (≈ 108 µM) | 8 (≈ 27 µM) | 32.1 (≈ 108 µM) | 32 (≈ 108 µM) | 64 (≈ 216 µM) | 64 (≈ 216 µM) | 64 (≈ 216 µM) | 57.6 (≈ 194 µM) | 16.1 (≈ 54.3 µM) | 16 (≈ 54 µM) | 16 (≈ 54 µM) | 32 (≈ 108 µM) | 28.5 (≈ 96.2 µM) | 32 (≈ 108 µM) |  |  |  |  |  | 
7 | CNCCC(Oc1ccc(C(F)(F)F)cc1)c1ccccc1 (centres undefined) [FLUOXETINE] |  |  |  |  |  |  |  |  | 45 (≈ 145 µM) | 32 (≈ 103 µM) | 64 (≈ 207 µM) | 64 (≈ 207 µM) | 64 (≈ 207 µM) | 64 (≈ 207 µM) |  |  |  |  |  | 
8 | Cc1ccc(C(CCn2ccnc2)Oc2ccc(Cl)cc2C)cc1 (centres undefined) | 16 (≈ 46.9 µM) | 4 (≈ 11.7 µM) | 16 (≈ 46.9 µM) | 16 (≈ 46.9 µM) | 16 (≈ 46.9 µM) | 64 (≈ 188 µM) | 64 (≈ 188 µM) | 58 (≈ 170 µM) |  |  |  |  |  |  |  |  |  |  |  | 
9 | Clc1ccc(OC(CCn2ccnc2)c2ccc(Cl)cc2Cl)c(Cl)c1 (centres undefined) | 64 (≈ 154 µM) | 8 (≈ 19.2 µM) | 51 (≈ 123 µM) | 64 (≈ 154 µM) | 64 (≈ 154 µM) | 64 (≈ 154 µM) | 64 (≈ 154 µM) | 64 (≈ 154 µM) |  |  |  |  |  |  |  |  |  |  |  | 
10 | Cc1ccc(OC(CCn2ccnc2)c2ccccc2)cc1 (single isomer, unassigned; (-)) |  |  |  |  |  | 64 (≈ 219 µM) | 64 (≈ 219 µM) |  |  |  |  |  |  |  |  | 2 (≈ 6.84 µM) | 28.3 (≈ 96.8 µM) | 64 (≈ 219 µM) | 51.4 (≈ 176 µM) | 16 (≈ 54.7 µM)
11 | Cc1ccc(C(CCn2ccnc2)Oc2ccc(C(C)(C)C)cc2)cc1 (centres undefined) | 16 (≈ 45.9 µM) | 8 (≈ 23 µM) | 52.1 (≈ 150 µM) | 64 (≈ 184 µM) | 64 (≈ 184 µM) | 64 (≈ 184 µM) | 64 (≈ 184 µM) | 58 (≈ 166 µM) | 11.2 (≈ 32.1 µM) | 8 (≈ 23 µM) | 16 (≈ 45.9 µM) | 16 (≈ 45.9 µM) | 14.4 (≈ 41.3 µM) | 16 (≈ 45.9 µM) |  |  |  |  |  | 
